According to the EternaBench riboswitch data:

System: MS2 coat protein
Assay: apparent Kd, MS2 coat protein; higher = weaker binding; RNA-MaP array; FMN 200 µM where present
How it was run: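 SNAP-549-labelled MS2 coat protein, doubled from 0.7 or 1.5 nM to 3 µM, was titrated over designs transcribed by stalled E. coli RNA polymerase on Illumina sequencing-chip clusters. Titrations were run without and then with constant ligand in 100 mM Tris-HCl pH 7.5, 80 mM KCl, 4 mM MgCl2, BSA, DTT, yeast tRNA and Tween-20. The apparent Kd is the median of filtered per-cluster fits to green signal normalised to red-channel RNA signal and control-cluster median Fmax.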

[1] = designed as: OFF switch for flavin mononucleotide, no ligand
[2] = ligand present: flavin mononucleotide, designed as: OFF switch for flavin mononucleotide
[3] = designed as: ON switch for flavin mononucleotide, no ligand
[4] = ligand present: flavin mononucleotide, designed as: ON switch for flavin mononucleotide

Row | Sequence | apparent Kd [1] | apparent Kd [2] | apparent Kd [3] | apparent Kd [4]
1 | CAGGUAGACUGAGGAUAUACAAUAAAGACCUAGUCUAUCUAGGUCCCUACAUGAGGAUCACCCAUGUAGAAGGCAGUCUGCCUG | 15.9 nM | 20.5 nM | – | –
2 | ACUAGAUGAGGAUAUGCAUGUUUUCAUGUUCUUCUAGAUUAACAUGAGGAUCACCCAUGUAGAAGGCGUCUUUA | 19.5 nM | 34.8 nM | – | –
3 | AAGUCGUUAGGAUAUACAUGGAUAUACAUUUAUGUAGAACUACAUGAGGAUCACCCAUGUAGAAGGAACGAAUA | 38.2 nM | 54 nM | – | –
4 | CGUGUUAGAGGAGGAUAUAGCGCAAGAAGGUCGCUAGAAGGCCUUGACAUGAGGAUCACCCAUGUGAUCGGCUCUCUGGGUAAG | 211 nM | 141 nM | – | –
5 | GCUCGUAGACAGAAGGCGACAUGAGGAUCACCCAUGUUGGCUCGGGUAUGACCAAUCCGCAUGAUCGAGGAUAUGUCCGCGGGC | 287 nM | 16.4 nM | – | –
6 | UAAUAAUAGUCAGGAUAUAGUUAUUAUAAUAUACUAGAAGGGACACAUGAGGAUCACCCAUGUUUUAUAAUUUGUAAUUUAAAU | 21.6 nM | 17.7 nM | – | –
7 | GUGUACAUAUCAGGAUAUCAUCGAGUGGAUUAACACAGUGAUUACAUGAGGAUCACCCAUGUGCUUGAGAAGGGAUUACAAUGU | 19.3 nM | 16.4 nM | – | –
8 | GUUAUGCGAGGAUAUACAUGAGGAUCACCCAUGUAAUCUGGUGGCGUGAAAAUAAAGUGUAGAAGGCGCUGACC | 17.6 nM | 31.9 nM | – | –
9 | AGCAACAUGAGGAUCACCCAUGUUGGUUCGAAAACGGACUCACAGGAUAUGCAGCGUGAUCGCUCGCAGAAGGGUGCGUCCUCA | – | – | 51.2 nM | 38.7 nM
10 | CACGAUGAUGUAGGAUAUAUGCUGGAAUACAGCAUAGAAGGACAUGAGGAUCACCCAUGUAAAGUGCCUCCAAAUAACAUCGUG | 18.5 nM | 44.5 nM | – | –
11 | GUCAGCUCGUGAGGAUAUACAUGUGCUGGAAACAGCACUAAAGAUUUCACAUGAGGAUCACCCAUGUAGAAGGCACGAGCUGAU | 16.1 nM | 38 nM | – | –
12 | AUAUAAAAUAUAGGAUAUGGAAACAUGAGGAUCACCCAUGUAUGAUAAGAUAAAUUAUGAUAUAGCCAGAAGGAUACAAUAUAA | – | – | 31.3 nM | 38.3 nM
13 | UAAGAAGCACUCGGAACCGGACAAUGAGAAGGCCACGCACAUGAGGAUCACCCAUGUAAAGCUAUGGAGGAUAUCAUGAUGGAA | – | – | 80.9 nM | 8.71 nM
14 | UAUGACAUGAGGAUCACCCAUGUCAGCGAGAAAUGAGAGUCACAGGAUAUGUUUUCGGCCGGCAGACAGAAGGGUGACCCUCCG | – | – | 7.33 nM | 6.74 nM
15 | CAGCGAUAGCUGAACAAUCUAUCUGAGGAUAUUCAUAUAAAACAUGAGGAUCACCCAUGUAAUUGGGAGAAGGCAGAUAGAUUG | – | – | 22.4 nM | 6.11 nM
16 | CGUCUGUGAGGAUAUGGUGUCGUUUACAUGAGGAUCACCCAUGUUUCAUGGGACUAGAGACUAGAAGGUACUGACG | 314 nM | 413 nM | – | –
17 | CGGCGACAUGAGGAUCACCCAUGUCAAGAGUGGUCAGGAUAUGGUAUGAGAUGAGUAUGGCCAGAAGGGACAUAAG | – | – | 29.1 nM | 21.2 nM
18 | AAGUCGACGGUGAGGAUAUUAGUUGAACGACAGAUUAAGAAGGUACAUGAGGAUCACCCAUGUGGGUAGUGUUG | 96 nM | 98.6 nM | – | –
19 | GGGUACAUCGGAGGAUAUCAUGUAAAUACAUGAGGAUCACCCAUGUCCAUGGAGACAUCGGAGAUUGAGAAGGCCGAUGUACCG | – | – | 171 nM | 203 nM
20 | GUACUACAUGAGGAUCACCCAUGUGAGGAUAUGCGAAUUUCAUCAAAAGAUGAAAUUUGCAGAAGGCACUGUAC | 46.7 nM | 34 nM | – | –
21 | AAUAACAGAGGAUAUACUGUUUUAUGUAUUUAUUAUUUUAAACAUGAGGAUCACCCAUGUAGAAGGCUGAGUAA | 24.6 nM | 23.4 nM | – | –

Row | Sequence | apparent Kd [1] | apparent Kd [2] | apparent Kd [3] | apparent Kd [4]
22 | CUUUAGUGAGGAUAUCAGUAGUAAUACAAUAGUAUUACUAUUGAGAAGGCACAUGAGGAUCACCCAUGUUCCUC | 24.6 nM | 141 nM | – | –
23 | CUUUUGUGAGGAUAUCAGUGGUAAAACAAUAGUAUUACUACUGAGAAGGCACAUGAGGAUCACCCAUGUUCCUC | 47.1 nM | 304 nM | – | –
24 | GUGGUCAGACAUGAGGAUCACCCAUGUGGAAUAAAUAACACACAGGAUAUCCAAUAUAAAAUAUAGGAGAAGGGUGGAUUGGUG | – | – | 253 nM | 181 nM
25 | UGGCUACAUGAGGAUCACCCAUGUCAGGAUAUGCCGUUGGAUUGACAUCGUCGUUCGGGUAGAAGGGACUGCGU | 47.6 nM | 53.1 nM | – | –
26 | UUUGUUUAUGCAGGAUAUUGACUUUUAUUUCUACAAGAAGGGCAUUACAUGAGGAUCACCCAUGUCUACAUGUAUUUAACUAGU | 67.8 nM | 49.1 nM | – | –
27 | AGACGGAGCUGAGGAUAUAACAUGAGGAUCACCCAUGUAAGUCUCCAGGAAACUGGAGACAAUAGUUAGAAGGCAGCUCCGUCA | 13.6 nM | 22.3 nM | – | –
28 | AUUGUUAAGGUAGGAUAUAGUAAAAUGAUUUAAUUAGAAGGAUCUCACAUGAGGAUCACCCAUGUAAGAGGAUUACCCAUGUAU | 14.5 nM | 13.2 nM | – | –
29 | GCACAUGAUACAGGAUAUGUUUAGGAUUUUAUAUACAGUUAUUUUAUUUUGACAGAAGGGUAUACAUGAGGAUCACCCAUGUGC | 87.2 nM | 58.1 nM | – | –
30 | GCUGGGUCAGGAUAUACAAGAUCGAAAGAUCUGUGAAACGAACAUGAGGAUCACCCAUGUAGAAGGGACUGGGC | 20.5 nM | 33.2 nM | – | –
31 | CACAAUCUAUCUGAGGAUAUCAUGAAAAAAACAUGAGGAUCACCCAUGUGCAGGAAAACUGCAUAUGAGAAGGCAGAUAGAUUGU | – | – | 770 nM | 28.4 nM
32 | CGCCGACAUGAGGAUCACCCAUGUCACAUCUGGUCAGGAUAUGGUGUGGUUUGGCUAUUGCCAGAAGGGACCUCAG | – | – | 101 nM | 102 nM
33 | CAUACGUCAGGAUAUCUGAUGUCUAACUUCGGUUAGACAUCAGAGAAGGGACAUGAGGAUCACCCAUGUAUGAA | 118 nM | 130 nM | – | –
34 | AUUAUUUAGUAGAAGGACGACUAUUAAUAUUUCGUAGGAUAUACUAUUUACAUGAGGAUCACCCAUGUUUAAAUGGAACAAUGU | 11.2 nM | 14 nM | – | –
35 | GCCGAGUGAGGAUAUACAUGAGGAUCACCCAUGUAAACACGAAAGCAAGUGUCCCUCAGUAGAAGGCGCCUGGA | 14.2 nM | 16.6 nM | – | –
36 | AGGUAAGACUUAAUUGUGCUGGUGAGAAGGCUGCUGGUUGUGGUCUACAUGAGGAUCACCCAUGUUGAGGAUAUCAUCGGUAUC | 711 nM | 103 nM | – | –
37 | GUACAUGAGGAUCACCCAUGUAAAUGGGUAAAUAUAGAACGUAGAAGGAUGUAUUUACACAUGACAUAGGAUAUACUAUAUAGU | 93.8 nM | 73.9 nM | – | –
38 | CUGAUGUGAGGAUAUCGGACUACGGCCAGGCCGCUAGCAUACGAGAAGGCACAUGAGGAUCACCCAUGUGAGAA | 13.3 nM | 42.7 nM | – | –
39 | GUUGUGUAUGUAGGAUAUGCGAAGCAAAGCUUCGCAGAAGGACAUGAGGAUCACCCAUGUAUUGCAGCCUGCAAACAGGCUGCU | 40.2 nM | 170 nM | – | –
40 | CUAGAAAGGACAGGAUAUCGGGAUCGAACACCCGACAUGAGGAUCACCCAUGUCGCAAAUGAUAGCGAGAAGGGUCGGACACAA | – | – | 57 nM | 18.6 nM
41 | ACAUGAUAUGUAGGAUAUCACAUUAAUUGUUUAAUAAUUGAAUUUAGGAUUUGAGAAGGACAUUUACAUGAGGAUCACCCAUGU | 16.9 nM | 12.7 nM | – | –
42 | GAGUCACGAAUAAUAAUAAGAUCUACAUGAGGAUCACCCAUGUAGGAUAUGCAGUGGAAUACACUGCAGAAGGACAUACGUGAC | 14 nM | 17.5 nM | – | –
